In ChEMBL document CHEMBL4513216, “Probing the Open Global Health Chemical Diversity Library for Multistage-Active Starting Points for Next-Generation Antimalarials” (ACS Infect Dis, 2020):

Assay: Toxicity liver stage against HepG2, at 10uM
Type: cell-based
Parameters: test concentration 10 uM, cell line HepG2-A16-CD81EGFP
Conditions: human, HepG2-A16-CD81EGFP cells; read-out: INHIBITION
Outline: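 Uninfected HepG2-A16-CD81EGFP cells, 3 × 10^3 per well, 1536-well, plated on prespotted compound at 10 μM final, parasite-free screening media added to match infected plates; puromycin 10 μM positive, DMSO 0.5% negative; run in parallel with 48 h PbLuc assay at 37 °C, 5% CO2; viability by CellTiter-Glo luminescence, normalized to controls.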

SMILES | cytotoxicity at 10 µM [%]
CN1C[C@@H](F)[C@@H](OCc2nc3ccccc3[nH]2)C1 | 5.34
CO[C@H]1C(=O)N(C)C2(CCNCC2)[C@@H]1C(=O)Nc1ccccc1 | 6.17
Cc1nc(N2CCN(C(=O)c3cccs3)CC2)cc(-n2cccc2)n1 | 1.01
CC(C)(C)c1cc(=O)n2c(n1)SCC(C(=O)NCc1ccccn1)C2 (stereo not given) | -6.88
c1cn2c(n1)CNCC(COCC1CC1)C2 (stereo not given) | 17.4
CN1CCN(C(=O)C[C@@H]2COC[C@H]3CN(c4ccncn4)C[C@@H]23)CC1 | -134
O=C(C1CCOC1)N1CCN(Cc2cccnc2)c2ncccc2C1 (stereo not given) | 3.07
O=C(CC1CC1)N[C@@H]1CN(Cc2nccs2)C[C@@H]2CCCO[C@@H]21 | 8.85
O=C(c1cccc(F)c1)N1C[C@H]2CCCC(OCc3cccnc3)[C@H]2C1 (stereo not given in full) | 8.21
CCOCC1CN(Cc2ccc3c(c2)OCO3)Cc2nccn2C1 (stereo not given) | -126
CCn1nc(C)c2nnn(CC(=O)Nc3ccc(C)cc3)c(=O)c21 | 8.49
CNC(=O)c1cn[nH]c1C1(C)CCCN(CC2(O)CCCCC2)C1 (stereo not given) | -26
CCn1ncc(CN2CCc3nc(-c4cccnc4)nc(O)c3C2)c1C | -23.7
COc1cnc(C2(O)CCN(C(=O)c3ccco3)CC2)c(OC)n1 | -7.02
Cc1cc(C(=O)NCc2cccs2)c2c(C3CCCN3)noc2n1 (stereo not given) | 6.36
COc1ccc(Br)cc1SCCS(C)(=O)=O | 2.71
Cc1csc(N2CCCN(C(=O)c3cccs3)CC2)n1 | -8.08
COc1ccccc1CC(C)CC(=O)O (stereo not given) | 12.9
Cc1nc(CNCc2ccc(N3CCN(C)CC3)nc2)cs1 | -5.33
CN(CC(=O)N(C)C1CC1)C1CCN(c2ccc(Cl)cc2)CC1 | 0.153
Cc1cc(CN2CCN(C(=O)C3(C#N)CCCC3)CC2)on1 | -14.9
Cc1cc(NC(=O)NC(C)(C)c2nc(C)c(C)s2)no1 | -1.95

SMILES | cytotoxicity at 10 µM [%]
CCOC(=O)c1nnc2ccccc2c1N1CCOC(C)(C)C1 | 13.8
CSc1ccc(C(CC(=O)O)NC(=O)c2cc(C)on2)cc1 (stereo not given) | -12.1
COc1cc(NC(=O)NC2CCOCC2)ccc1N1CCOC1=O | -4.59
CS(=O)(=O)N1CCCCCC1C1CCN(Cc2nc(C3CC3)no2)CC1 (stereo not given) | -4.09
Cc1cc(C2CCCN2C(=O)NCc2cccnc2OC(C)C)on1 (stereo not given) | -9.63
CNC(=O)CN1CCC(NC(=O)Cn2cc(C)c3ccccc32)CC1 | -4.65
Cc1cc(NC(=O)c2ccc(F)cc2F)n(C)n1 | -2.18
COc1ccc(CNC(=O)Nc2ccc(=O)n(C)c2)cc1 | 1.92
Cc1ccc(F)c2c1CCCN2C(=O)c1cn(CC(=O)N(C)C)nn1 | -0.367
O=S(=O)(CCO)Cc1ccc(OC(F)F)cc1 | -2.88
N#Cc1c[nH]c(C(=O)N(Cc2ccc(O)cc2)CC2CC2)c1 | 11.5
CCN(Cc1nc(C2CC2)no1)Cc1ccc(C#N)cc1F | 3.82
OCCOc1nc(-c2ccccc2Cl)no1 | -10.5
Cc1c(C(=O)NCC2CCCO2)nnn1-c1cccc2c1CCN(C)C2 (stereo not given) | 1.96
CN(CCn1nc2ccccn2c1=O)CC(=O)NC1CC1 | 3.2
Cc1noc(C(C)N2CCN(CC(=O)N3CCOCC3)CC2)n1 (stereo not given) | -8.41
CC(C)CN1C[C@@H]2CN(C(=O)c3cccn3C)C[C@@H]2C1=O | -111
CC(C)(CO)Nc1cc(-c2ccccc2)ncn1 | -7.8
O=C(c1ccc(-c2ccoc2)nc1)N1CCCN(C2CCCCC2)CC1 | 7.69
CSc1ncccc1C(=O)N(C)CCc1scnc1C | 4.23
Cc1nc2cc(OCc3nc(C(=O)NC(CO)CO)co3)ccc2s1 | 4.01
O=c1n(CC2CC2)nc(C2CCNCC2)n1Cc1ccccc1 | -4.8

SMILES | cytotoxicity at 10 µM [%]
CCOc1ccccc1N1CCN(CC2(O)CCCNC2)CC1 (stereo not given) | -2.36
COc1ccccc1CN1C(=O)O[C@@H]2CN(c3ccccn3)C[C@@H]21 | 5.97
COCC(C)N(Cc1ccccc1OC)C(=O)c1cc(C)[nH]c(=O)c1 (stereo not given) | -3.73
O=C(NCCC1CN(Cc2cccnc2)CCO1)c1ccsc1 (stereo not given) | -8.03
Cc1ccc(N2CCC(c3nccn3Cc3cscn3)CC2)nn1 | -12.8
CN(Cc1cnn(C)c1)C(=O)C1COc2ccccc2C1 (stereo not given) | 0.583
O=C1CC2(CCCC2)CC(=O)N1Cc1ncccn1 | 1.27
CN(C)c1cnn(Cc2nc3ccccc3n2C)c(=O)c1 | 10.9
CN(C(=O)CN1CCCC1=O)C1CCCN(C2Cc3ccccc3C2)C1 (stereo not given) | 0.024
Cc1ccccc1CN(CCN(C)C)Cc1ccc(O)c(C(=O)O)c1 | 0.935
Cc1ccc(-c2n[nH]cc2CN(Cc2nccn2C)C(C)C)cc1C | 2.57
O=C(O)C(c1ccc2c(c1)OCO2)N1CCCCCC1 (stereo not given) | -0.293
O=C(O)c1ccc(N2CCC(Oc3ccc(Cl)cc3)CC2)nc1 | -55.6
Cc1ccc(OC2CCN(C(=O)C(C)Cn3cccn3)CC2)cc1 (stereo not given) | -2.09
O=C(NCCc1c[nH]cn1)C1CCCN(Cc2ccco2)C1 (stereo not given) | -0.123
Cc1ccc(CN(CCCO)Cc2nc3ccccc3[nH]2)s1 | 7.18
COC(C)(C)CC(C)NCc1cc(-c2ccco2)on1 (stereo not given) | 1.81
CCC(=O)N1CCC(Oc2ccc(C(=O)NCCN(C)C)cc2Cl)CC1 | 4.12
CCc1cc(N2CCC(NC3CCOCC3)CC2)nc(N(C)C)n1 | -14.5
COc1c(C2CCCN2C(=O)c2cnc[nH]2)c(C)nn1C (stereo not given) | -1.68
N#Cc1cccc(CNCCNC(=O)Cc2cccc(F)c2)c1 | 3.7
COC(=O)C(NC(=O)C1CC1)c1cc(F)ccc1F (stereo not given) | -4.64

SMILES | cytotoxicity at 10 µM [%]
O=C(CN1C=Nc2ccccc2S1(=O)=O)NCC1CC1 | -10.2
Cc1nccc(-c2cccc(NCC(=O)NCC(=O)N3CCCC3)c2)n1 | -9.18
O=C(CCOc1ccccc1F)N1CCCC1Cn1cccn1 (stereo not given) | -3.71
COc1ccccc1CC(=O)N1CCC(NCc2ccc(C)o2)CC1 | -5.28
O=C(Nc1ccc(CCN2CCC(O)CC2)cc1)C1CCCCC1 | -17.7
O=C(NCCNc1cnccn1)N1CCN(c2nccs2)CC1 | -0.84
Cc1nc(C)n(CC2CCCN(CCOc3ccccc3C#N)C2)n1 (stereo not given) | 4.61
CN(C)Cc1cccc(C(=O)N2CCCC(n3cncn3)C2)c1 (stereo not given) | -5.87
CC(C)NC(=O)Nc1ccc(CNCc2ccc(OC(F)F)cc2)cc1 | -3.95
NS(=O)(=O)c1cc(C(=O)N2CCCC(n3ccnc3)C2)cs1 (stereo not given) | -11.3
Cc1cnn(CC2CN(Cc3nc4ccccc4c(=O)[nH]3)CCO2)c1 (stereo not given) | -7.62
O=C(NCCNc1ccc(C(F)(F)F)cn1)c1ccc(Cl)cc1F | -1.99
CC(C)c1nnc2n1CCN(C(=O)c1ccc(OCC3CC3)cc1)C2 | -6.14
O=C(Cc1cccc(F)c1)NCCNCc1ccco1 | -6.08
CCc1nc(C(=O)N2CCN(C)CC2C)nn1-c1ccccc1Cl (stereo not given) | -2.38
CC(NC(=O)CSCC#N)c1cccc(NC(=O)c2ccccc2)c1 (stereo not given) | -1.79
CCc1nc2n(n1)CC(NCc1noc(-c3ccccc3)n1)CC2 (stereo not given) | -10.6
c1nc2n(n1)CC(NCc1nc(-c3ccsc3)no1)CC2 (stereo not given) | -8.13
O=C(c1nc(=O)[nH][nH]1)N1CCCC(c2cc(C(F)(F)F)[nH]n2)C1 (stereo not given) | -12.3
Cc1cc(C)cc(C2(C(=O)N3CCCC(n4cncn4)C3)CC2)c1 (stereo not given) | -3
Cc1ccc2oc(C(=O)N3CCC(C(=O)N4CCCC4)CC3)cc2n1 | -1.35
CC(C)c1ccc(OCCC(=O)N2CCC(CC(N)=O)CC2)cc1 | -14

SMILES | cytotoxicity at 10 µM [%]
CNS(=O)(=O)c1ccc(C(=O)N2CCCC(n3cccn3)C2)cc1 (stereo not given) | -7.95
CCC(CC)C(CNC(=O)Nc1cc(C)nn1C)N1CCOCC1 (stereo not given) | 1.74
CN(Cc1cnn(C)c1)C(=O)NC1CCN(Cc2ccccn2)CC1 | -2.35
Cc1ccc(-c2cc(CN3CCCC(Cn4cncn4)C3)on2)cc1 (stereo not given) | -11.8
O=C(C1CC=CC1)N1CCC2(CC1)CNCCO2 | 1.46
O=C(Cc1ccsc1)N1CCN(CC2CC2)c2ncccc2C1 | -101
COC[C@@H]1CC[C@H]2[C@H](CCN2C(=O)c2ccncc2F)O1 | -8.82
CN1CC(=O)N(c2ccccc2)CC12CCN(C(=O)c1cnccn1)C2 (stereo not given) | 9.91
Fc1cccnc1O[C@H]1CN(Cc2ccoc2)[C@@H]2CCCO[C@H]12 | -0.908
Cc1ccc(CN2CC[C@H]3[C@H]2CC(=O)N3c2ccsc2)o1 | 1.12
CC(C)N1CCc2ncn(C)c2C1C(=O)N1CCOCC1 (stereo not given) | 10.9
O=C(NC1CC1)N1CC[C@H](OCC2CC2)[C@@H]1Cc1cccnc1 | 1.36
CCOCCN1C[C@H](C(=O)Nc2cccnc2)[C@@H]2CCO[C@@H]2C1 | -101
CC[C@@H]1N(Cc2ccc(C)o2)CCC[C@]12CCC(=O)N2CCOC | 10.5
Cc1noc(C)c1CN1CCO[C@H]2CN(C(=O)C3CCOCC3)C[C@H]21 | 0.845
CCOCC1CN(CC2CC2)Cc2nn(CC3CC3)cc21 (stereo not given) | 0.748
Cc1cccc(CN2CCN3C[C@H](Oc4cccnc4)C[C@H]3C2)n1 | 6.61
NC(CNS(=O)(=O)Cc1cccc2cccnc12)c1ccccc1 (stereo not given) | -5.39
CCN(CC)CCN1CCO[C@H]2[C@@H](OCc3ccncc3)CC[C@@H]21 | -4.65
c1cncc(CNc2ccc3nc(C4CCNCC4)nn3c2)c1 | -108
NCC1CCC(C(NC(=O)C2CC2)c2ccccn2)CC1 (stereo not given) | -12.6
CCc1oc(C(=O)N2CC[C@@H]3CC[C@H](C2)N3)cc1CN(CC)CC | 4.83
